Experimental data reported in ChEMBL document CHEMBL3124843, “Synthesis, cytostatic, antimicrobial, and anti-HCV activity of 6-substituted 7-(het)aryl-7-deazapurine ribonucleosides” (J Med Chem, 2014).
Calls of active or inactive are those of the source. The rule behind the calls is not given here.

What was measured:
[1] = test system: A549; test: Cytostatic activity against human A549 cells after 72 hrs by MTT assay; format: functional, cell-based; conditions: A549, 72 h
Method in brief: (§1)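 IC50 is the concentration that cuts cell growth by 50%, read by quantitative metabolic MTT staining after a 3-day treatment. The resistant sublines were made by raising the concentration of the cytotoxic drug step by step. CEM-DNR-bulk (daunorubicin-selected) stably overexpresses mrp-1. K562-TAX (paclitaxel-selected) expresses only mdr-1. HCT116p53−/− carries null p53 alleles. BJ and MRC-5 are nonmalignant fibroblasts.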

[2] = test system: Hepatitis C virus; test: Antiviral activity against Hepatitis C virus subtype 1b infected in human HuH7 cells; format: functional, organism-based, Hepacivirus hominis; conditions: genotype 1b, Huh-7
[3] = test system: Pseudomonas aeruginosa; test: Antibacterial activity against multi-resistant Pseudomonas aeruginosa A/16575 after 24 hrs; format: functional, organism-based
[4] = test system: HCT-116; test: Cytostatic activity against p53-deficient human HCT116 cells after 72 hrs by MTT assay; format: functional, cell-based; conditions: HCT-116, 72 h; method in brief: as §1
[5] = test system: Pseudomonas aeruginosa; test: Antibacterial activity against Pseudomonas aeruginosa CCM 3955 after 24 hrs; format: functional, organism-based
[6] = test system: Pichia kudriavzevii; test: Antifungal activity against Candida crusei after 48 hrs; format: functional, organism-based
[7] = Cytostatic activity against human CEM-DNR-bulk cells after 72 hrs by MTT assay; format: functional, cell-based; method in brief: as §1
[8] = test system: Escherichia coli; test: Antibacterial activity against Escherichia coli CCM 3954 after 24 hrs; format: functional, organism-based
[9] = test system: HCT-116; test: Cytostatic activity against human HCT116 cells after 72 hrs by MTT assay; format: functional, cell-based; conditions: HCT-116, 72 h; method in brief: as §1
[10] = test system: CCRF-CEM; test: Cytostatic activity against human CCRF-CEM cells after 72 hrs by MTT assay; format: functional, cell-based; method in brief: as §1
[11] = test system: K562; test: Cytostatic activity against paclitaxel-resistant human K562 cells after 72 hrs by MTT assay; format: functional, cell-based; conditions: K562, 72 h; method in brief: as §1
[12] = test system: Candida albicans; test: Antifungal activity against Candida albicans after 48 hrs; format: functional, organism-based
[13] = Cytotoxicity against human HuH7 cells infected with Hepatitis C virus subtype 1b; format: cell-based, Huh-7
[14] = test system: Staphylococcus aureus; test: Antibacterial activity against Staphylococcus aureus CCM 3953 after 24 hrs; format: functional, organism-based
[15] = test system: HL-60; test: Antiproliferative activity against human HL60 cells after 72 hrs by XTT assay; format: functional, cell-based; conditions: HL-60, 72 h
Method in brief: (§2)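 Antiproliferative test on HL-60 promyelocytic leukemia and HeLa S3 cervical carcinoma cells growing in liquid suspension.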

[16] = Antiproliferative activity against human HeLaS3 cells after 72 hrs by XTT assay; format: functional, cell-based; conditions: HeLa S3, 72 h; method in brief: as §2
[17] = test system: Candida parapsilosis; test: Antifungal activity against Candida parapsilosis after 48 hrs; format: functional, organism-based
[18] = test system: MRC5; test: Cytostatic activity against human MRC5 cells after 72 hrs by MTT assay; format: ADME, cell-based; conditions: MRC5, 72 h; method in brief: as §1
[19] = test system: BJ; test: Cytostatic activity against human BJ cells after 72 hrs by MTT assay; format: ADME, cell-based; method in brief: as §1
[20] = test system: Escherichia coli; test: Antibacterial activity against multi-resistant Escherichia coli C/16702 after 24 hrs; format: functional, organism-based
[21] = test system: HepG2; test: Antiproliferative activity against human HepG2 cells after 72 hrs by XTT assay; format: functional, cell-based; conditions: HepG2, 72 h
[22] = Cytotoxicity against human HuH7 cells infected with Hepatitis C virus subtype 2a; format: cell-based, Huh-7
[23] = test system: Enterococcus faecalis; test: Antibacterial activity against Enterococcus faecalis CCM 4224 after 24 hrs; format: functional, organism-based
[24] = test system: Staphylococcus haemolyticus; test: Antibacterial activity against methicillin-resistant Staphylococcus haemolyticus A/16568 after 24 hrs; format: functional, organism-based
[25] = test system: Hepatitis C virus; test: Antiviral activity against Hepatitis C virus subtype 2a infected in human HuH7 cells; format: functional, organism-based, Hepacivirus hominis; conditions: genotype 2a, Huh-7
[26] = test system: Staphylococcus aureus; test: Antibacterial activity against methicillin-resistant Staphylococcus aureus MRSA 4591 after 24 hrs; format: functional, organism-based
[27] = test system: K562; test: Cytostatic activity against human K562 cells after 72 hrs by MTT assay; format: functional, cell-based; conditions: K562, 72 h; method in brief: as §1
[28] = test system: Candida tropicalis; test: Antifungal activity against Candida tropicalis after 48 hrs; format: functional, organism-based

| SMILES | IC50 [1] | EC50 [2] | Activity [3] | IC50 [4] | Activity [5] | Activity [6] | IC50 [7] | Activity [8] | IC50 [9] | IC50 [10] | IC50 [11] | Activity [12] | CC50 [13] | Activity [14] | IC50 [15] | IC50 [16] | Activity [17] | IC50 [18] | IC50 [19] | Activity [20] | also measured |
| --- | --- | --- | --- | --- | --- | --- | --- | --- | --- | --- | --- | --- | --- | --- | --- | --- | --- | --- | --- | --- | --- |
| CNc1ncnc2c1c(-c1cccs1)cn2[C@@H]1O[C@H](CO)[C@@H](O)[C@H]1O | > 20 µM | > 44 µM | inactive | > 20 µM | inactive | inactive | > 20 µM | inactive | > 20 µM | > 20 µM | > 20 µM | inactive | > 44 µM | inactive | > 20 µM | > 20 µM | inactive | > 100 µM | > 100 µM | inactive | IC50 [21]: > 20 µM; CC50 [22]: > 44 µM; Activity [23]: inactive; Activity [24]: inactive; EC50 [25]: > 44 µM; Activity [26]: inactive; IC50 [27]: > 20 µM; Activity [28]: inactive |
| CN(C)c1ncnc2c1ccn2[C@@H]1O[C@H](CO)[C@@H](O)[C@H]1O | > 20 µM | 0.27 µM | inactive | 5.09 µM | inactive | inactive | 2.6 µM | inactive | 18.4 µM | 0.63 µM | 0.89 µM | inactive | > 44 µM | inactive | 0.87 µM | 10.6 µM | inactive | 58.2 µM | 5.3 µM | inactive | IC50 [21]: 1.81 µM; CC50 [22]: > 44 µM; Activity [23]: inactive; Activity [24]: inactive; EC50 [25]: 0.97 µM; Activity [26]: inactive; IC50 [27]: 5.28 µM; Activity [28]: inactive |
| O=c1[nH]cnc2c1c(-c1ccoc1)cn2[C@@H]1O[C@H](CO)[C@@H](O)[C@H]1O | > 20 µM | 4.54 µM | inactive | 14.8 µM | inactive | inactive | > 20 µM | inactive | 10.3 µM | 9.03 µM | 14.5 µM | inactive | > 44 µM | inactive | 6.37 µM | > 20 µM | inactive | > 100 µM | > 100 µM | inactive | IC50 [21]: 12.1 µM; CC50 [22]: > 44 µM; Activity [23]: inactive; Activity [24]: inactive; EC50 [25]: 22.3 µM; Activity [26]: inactive; IC50 [27]: 12.5 µM; Activity [28]: inactive |
| CSc1ncnc2c1c(-c1ccsc1)cn2[C@@H]1O[C@H](CO)[C@@H](O)[C@H]1O | > 20 µM | 10.9 µM | inactive | > 20 µM | inactive | inactive | > 20 µM | inactive | > 20 µM | > 20 µM | > 20 µM | inactive | > 44 µM | inactive | 4.59 µM | > 20 µM | inactive | > 100 µM | 95.8 µM | inactive | IC50 [21]: > 15 µM; CC50 [22]: > 44 µM; Activity [23]: inactive; Activity [24]: inactive; EC50 [25]: > 44 µM; Activity [26]: inactive; IC50 [27]: 0.45 µM; Activity [28]: inactive |
| Cc1nc(N)c2c(-c3ccsc3)cn([C@@H]3O[C@H](CO)[C@@H](O)[C@H]3O)c2n1 | > 20 µM | 28.7 µM | inactive | > 20 µM | inactive | inactive | > 20 µM | inactive | > 20 µM | > 20 µM | > 20 µM | inactive | > 44 µM | inactive | > 20 µM | > 20 µM | inactive | > 100 µM | > 100 µM | inactive | IC50 [21]: > 20 µM; CC50 [22]: > 44 µM; Activity [23]: inactive; Activity [24]: inactive; EC50 [25]: > 44 µM; Activity [26]: inactive; IC50 [27]: > 20 µM; Activity [28]: inactive |
| CSc1ncnc2c1c(-c1ccoc1)cn2[C@@H]1O[C@H](CO)[C@@H](O)[C@H]1O | 0.28 µM | 4.72 µM | inactive | 0.1 µM | inactive | inactive | > 20 µM | inactive | 0.04 µM | 14.2 µM | 3.25 µM | inactive | > 44 µM | inactive | 0.36 µM | 5.39 µM | inactive | > 100 µM | 98.8 µM | inactive | IC50 [21]: > 15 µM; CC50 [22]: > 44 µM; Activity [23]: inactive; Activity [24]: inactive; EC50 [25]: > 44 µM; Activity [26]: inactive; IC50 [27]: 0.06 µM; Activity [28]: inactive |
